Test results taken from ChEMBL document CHEMBL4689842, “EUbOPEN Chemogenomics Library wave 1” (2021).

Tested on: HEK-293T
Assay: Multiplex assay against HEK293T;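 as to Population Tubulin-Different-Phenotype (%): share of the cells with healthy nuclei that show this phenotype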
Assay type: toxicity, cell-based
Conditions: human
In short: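 Tubulin, mitochondrial-mass and membrane-permeability phenotypes are per cents of healthy-nucleus cells. Cells were gated by CellPathfinder machine learning into Hoechst high-intensity objects or normal cells, normal cells into healthy, pyknosed or fragmented nuclei, and pyknosed cells into mitotic or apoptotic. Before that, live cells stained at seeding with Hoechst33342, BioTracker Green Microtubule Cytoskeleton Dye, MitoTracker Red and Annexin V Alexa Fluor 680 were imaged on a CQ1 microscope at 37°C and 5% CO2 after compound addition.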

[1] = 12 h, 1 µM, compound concentration 1 uM, replicate 1
[2] = 12 h, 1 µM, compound concentration 1 uM, replicate 2
[3] = 12 h, 10 µM, compound concentration 10 uM, replicate 1
[4] = 12 h, 10 µM, compound concentration 10 uM, replicate 2
[5] = 24 h, 1 µM, compound concentration 1 uM, replicate 1
[6] = 24 h, 1 µM, compound concentration 1 uM, replicate 2
[7] = 24 h, 10 µM, compound concentration 10 uM, replicate 1
[8] = 24 h, 10 µM, compound concentration 10 uM, replicate 2
[9] = 48 h, 1 µM, compound concentration 1 uM, replicate 1
[10] = 48 h, 1 µM, compound concentration 1 uM, replicate 2
[11] = 48 h, 10 µM, compound concentration 10 uM, replicate 1
[12] = 48 h, 10 µM, compound concentration 10 uM, replicate 2

## C=CC(=O)Nc1cccc(Sc2nc(Nc3ccc(N4CCN(C)CC4)cc3)ncc2Cl)c1
[1]
  Population Apoptotic (%): 33%
  Population Fragmented Nuclei (%): 28%
  Population Healthy Nuclei (%): 14%
  Population Hoechst High Intensity Objects (%): 16%
  Population Membrane Permeable-Phenotype (%): 22%
  Population Mitochondria Different-Phenotype (%): 15%
  Population Mitotic Cells (%): 66%
  Population Normal (%): 83%
  Population Pyknosed Nuclei (%): 57%
  Population Tubulin-Different-Phenotype (%): 58%
  Total Cell Count: 748
[2]
  Population Apoptotic (%): 20%
  Population Fragmented Nuclei (%): 4%
  Population Healthy Nuclei (%): 64%
  Population Hoechst High Intensity Objects (%): 10%
  Population Membrane Permeable-Phenotype (%): 7%
  Population Mitochondria Different-Phenotype (%): 44%
  Population Mitotic Cells (%): 79%
  Population Normal (%): 89%
  Population Pyknosed Nuclei (%): 30%
  Population Tubulin-Different-Phenotype (%): 98%
  Total Cell Count: 1010
[3]
  Population Apoptotic (%): 21%
  Population Fragmented Nuclei (%): 26%
  Population Healthy Nuclei (%): 38%
  Population Hoechst High Intensity Objects (%): 21%
  Population Membrane Permeable-Phenotype (%): 10%
  Population Mitochondria Different-Phenotype (%): 13%
  Population Mitotic Cells (%): 78%
  Population Normal (%): 78%
  Population Pyknosed Nuclei (%): 35%
  Population Tubulin-Different-Phenotype (%): 14%
  Total Cell Count: 476
[4]
  Population Apoptotic (%): 6%
  Population Fragmented Nuclei (%): 7%
  Population Healthy Nuclei (%): 84%
  Population Hoechst High Intensity Objects (%): 3%
  Population Membrane Permeable-Phenotype (%): 5%
  Population Mitochondria Different-Phenotype (%): 16%
  Population Mitotic Cells (%): 93%
  Population Normal (%): 96%
  Population Pyknosed Nuclei (%): 7%
  Population Tubulin-Different-Phenotype (%): 25%
  Total Cell Count: 1448
[5]
  Population Apoptotic (%): 55%
  Population Fragmented Nuclei (%): 34%
  Population Healthy Nuclei (%): 26%
  Population Hoechst High Intensity Objects (%): 14%
  Population Membrane Permeable-Phenotype (%): 18%
  Population Mitochondria Different-Phenotype (%): 12%
  Population Mitotic Cells (%): 44%
  Population Normal (%): 85%
  Population Pyknosed Nuclei (%): 39%
  Population Tubulin-Different-Phenotype (%): 52%
  Total Cell Count: 683
[6]
  Population Apoptotic (%): 28%
  Population Fragmented Nuclei (%): 6%
  Population Healthy Nuclei (%): 63%
  Population Hoechst High Intensity Objects (%): 10%
  Population Membrane Permeable-Phenotype (%): 6%
  Population Mitochondria Different-Phenotype (%): 63%
  Population Mitotic Cells (%): 71%
  Population Normal (%): 89%
  Population Pyknosed Nuclei (%): 29%
  Population Tubulin-Different-Phenotype (%): 97%
  Total Cell Count: 914
[7]
  Population Apoptotic (%): 26%
  Population Fragmented Nuclei (%): 18%
  Population Healthy Nuclei (%): 64%
  Population Hoechst High Intensity Objects (%): 12%
  Population Membrane Permeable-Phenotype (%): 10%
  Population Mitochondria Different-Phenotype (%): 12%
  Population Mitotic Cells (%): 73%
  Population Normal (%): 87%
  Population Pyknosed Nuclei (%): 17%
  Population Tubulin-Different-Phenotype (%): 30%
  Total Cell Count: 470
[8]
  Population Apoptotic (%): 4%
  Population Fragmented Nuclei (%): 20%
  Population Healthy Nuclei (%): 76%
  Population Hoechst High Intensity Objects (%): 4%
  Population Membrane Permeable-Phenotype (%): 7%
  Population Mitochondria Different-Phenotype (%): 2%
  Population Mitotic Cells (%): 95%
  Population Normal (%): 95%
  Population Pyknosed Nuclei (%): 3%
  Population Tubulin-Different-Phenotype (%): 19%
  Total Cell Count: 2375

## O=C(c1cc2c(cc1F)OC(c1ccc(F)cc1)(c1ccc(Cl)cc1Cl)O2)N1CCOCC1 (configuration not stated)
[1]
  Population Apoptotic (%): 45%
  Population Fragmented Nuclei (%): 17%
  Population Healthy Nuclei (%): 37%
  Population Hoechst High Intensity Objects (%): 12%
  Population Membrane Permeable-Phenotype (%): 1%
  Population Mitochondria Different-Phenotype (%): 87%
  Population Mitotic Cells (%): 54%
  Population Normal (%): 87%
  Population Pyknosed Nuclei (%): 44%
  Population Tubulin-Different-Phenotype (%): 54%
  Total Cell Count: 214
[2]
  Population Apoptotic (%): 16%
  Population Fragmented Nuclei (%): 5%
  Population Healthy Nuclei (%): 35%
  Population Hoechst High Intensity Objects (%): 5%
  Population Membrane Permeable-Phenotype (%): 3%
  Population Mitochondria Different-Phenotype (%): 24%
  Population Mitotic Cells (%): 84%
  Population Normal (%): 94%
  Population Pyknosed Nuclei (%): 59%
  Population Tubulin-Different-Phenotype (%): 23%
  Total Cell Count: 268
[3]
  Population Apoptotic (%): 64%
  Population Fragmented Nuclei (%): 10%
  Population Healthy Nuclei (%): 17%
  Population Hoechst High Intensity Objects (%): 17%
  Population Membrane Permeable-Phenotype (%): 0%
  Population Mitochondria Different-Phenotype (%): 94%
  Population Mitotic Cells (%): 35%
  Population Normal (%): 82%
  Population Pyknosed Nuclei (%): 72%
  Population Tubulin-Different-Phenotype (%): 97%
  Total Cell Count: 264
[4]
  Population Apoptotic (%): 54%
  Population Fragmented Nuclei (%): 8%
  Population Healthy Nuclei (%): 8%
  Population Hoechst High Intensity Objects (%): 9%
  Population Mitochondria Different-Phenotype (%): 58%
  Population Mitotic Cells (%): 45%
  Population Normal (%): 90%
  Population Pyknosed Nuclei (%): 82%
  Population Tubulin-Different-Phenotype (%): 83%
  Total Cell Count: 153
[5]
  Population Apoptotic (%): 48%
  Population Fragmented Nuclei (%): 15%
  Population Healthy Nuclei (%): 34%
  Population Hoechst High Intensity Objects (%): 15%
  Population Membrane Permeable-Phenotype (%): 0%
  Population Mitochondria Different-Phenotype (%): 79%
  Population Mitotic Cells (%): 51%
  Population Normal (%): 84%
  Population Pyknosed Nuclei (%): 50%
  Population Tubulin-Different-Phenotype (%): 43%
  Total Cell Count: 216
[6]
  Population Apoptotic (%): 14%
  Population Fragmented Nuclei (%): 3%
  Population Healthy Nuclei (%): 60%
  Population Hoechst High Intensity Objects (%): 3%
  Population Membrane Permeable-Phenotype (%): 1%
  Population Mitochondria Different-Phenotype (%): 36%
  Population Mitotic Cells (%): 85%
  Population Normal (%): 96%
  Population Pyknosed Nuclei (%): 35%
  Population Tubulin-Different-Phenotype (%): 39%
  Total Cell Count: 330
[7]
  Population Fragmented Nuclei (%): 11%
  Population Healthy Nuclei (%): 19%
  Population Hoechst High Intensity Objects (%): 16%
  Population Membrane Permeable-Phenotype (%): 2%
  Population Mitochondria Different-Phenotype (%): 86%
  Population Normal (%): 83%
  Population Pyknosed Nuclei (%): 68%
  Population Tubulin-Different-Phenotype (%): 95%
  Total Cell Count: 274
[8]
  Population Apoptotic (%): 53%
  Population Fragmented Nuclei (%): 9%
  Population Healthy Nuclei (%): 13%
  Population Hoechst High Intensity Objects (%): 7%
  Population Membrane Permeable-Phenotype (%): 10%
  Population Mitochondria Different-Phenotype (%): 63%
  Population Mitotic Cells (%): 46%
  Population Normal (%): 92%
  Population Pyknosed Nuclei (%): 77%
  Population Tubulin-Different-Phenotype (%): 89%
  Total Cell Count: 154
[9]
  Population Apoptotic (%): 57%
  Population Fragmented Nuclei (%): 16%
  Population Healthy Nuclei (%): 44%
  Population Hoechst High Intensity Objects (%): 18%
  Population Membrane Permeable-Phenotype (%): 0%
  Population Mitochondria Different-Phenotype (%): 48%
  Population Mitotic Cells (%): 42%
  Population Normal (%): 81%
  Population Pyknosed Nuclei (%): 38%
  Population Tubulin-Different-Phenotype (%): 40%
  Total Cell Count: 232
[10]
  Population Apoptotic (%): 22%
  Population Fragmented Nuclei (%): 5%
  Population Healthy Nuclei (%): 76%
  Population Hoechst High Intensity Objects (%): 3%
  Population Membrane Permeable-Phenotype (%): 2%
  Population Mitochondria Different-Phenotype (%): 11%
  Population Mitotic Cells (%): 77%
  Population Normal (%): 96%
  Population Pyknosed Nuclei (%): 18%
  Population Tubulin-Different-Phenotype (%): 29%
  Total Cell Count: 557
[11]
  Population Apoptotic (%): 53%
  Population Fragmented Nuclei (%): 16%
  Population Healthy Nuclei (%): 26%
  Population Hoechst High Intensity Objects (%): 10%
  Population Membrane Permeable-Phenotype (%): 19%
  Population Mitochondria Different-Phenotype (%): 33%
  Population Mitotic Cells (%): 46%
  Population Normal (%): 89%
  Population Pyknosed Nuclei (%): 57%
  Population Tubulin-Different-Phenotype (%): 87%
  Total Cell Count: 264
[12]
  Population Apoptotic (%): 58%
  Population Fragmented Nuclei (%): 8%
  Population Healthy Nuclei (%): 24%
  Population Hoechst High Intensity Objects (%): 8%
  Population Membrane Permeable-Phenotype (%): 25%
  Population Mitochondria Different-Phenotype (%): 61%
  Population Mitotic Cells (%): 41%
  Population Normal (%): 91%
  Population Pyknosed Nuclei (%): 66%
  Population Tubulin-Different-Phenotype (%): 83%
  Total Cell Count: 158
